High-throughput results from PubChem.
Compounds with a hit are over-represented: about 2.5% of the library has one in this group of screens.
TCR-CD3 inh: blocks the human TCR-CD3 interaction | TAMRA-labeled TCR probe fluorescence, biochemical | inhibition, % at 9.4 µM | actives 0.37% (n = 360,000) | AID 651800; in the data active = inhibition above about 19%;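 note: recombinant mutant TCR 2C K166C tagged with TAMRA read by polarization; 0% = receptor in buffer alone and 100% = receptor with positive control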
SIAE inh: human SIAE inhibition, primary screen. Q9HAT2. SIAE FP-Rh probe binding, fluorescence polarization. inhibition, % at 9.66 µM. actives 0.69% (n = 370,000). AID 1053197;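 active = inhibition above a cutoff: mean of compounds within the control limits plus 3 SD of those, cut at about 17% in these data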;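 note: 0% = plate median of compound wells and 100% = probe without SIAE protein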
mABHD4 FP: ABHD4 (mouse) inhibition, primary FP screen; purified mABHD4, FP-Rh probe fluorescence polarization; actives 0.54% (n = 370,000); inhibition, % at 8.92 µM; Q8VD66;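 active = inhibition exceeding the mean over every tested compound plus 3 SD, cut at about 30% in these data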;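 note: 0% = plate median of compound wells and 100% = S159A mutant with DMSO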
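Assay system: Wild-type mouse ABHD4 protein | Medium: HEPES pH 7.0 buffer, 150 mM NaCl, 0.01% Pluronic F-127 | Incubation: Enzyme–compound pre-incubation 45 min, then probe 60 min, both 25 °C | Technique: Fluorescence polarization with parallel and perpendicular emission, 525/598 nm | Evaluation: % inhibition of FP-Rh probe binding versus controls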
HTRA1 inhibitor: blocks human HTRA1 serine peptidase; Q92743; recombinant HTRA1, FP-rhodamine activity-based probe, fluorescence polarization; inhibition, % at 5.96 µM; actives 0.5% (n = 340,000); AID 504803; in the data active = inhibition above about 36%;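 note: 0% = enzyme with DMSO and 100% = wells lacking enzyme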
Target sequence (Q92743 whole entry, looked up): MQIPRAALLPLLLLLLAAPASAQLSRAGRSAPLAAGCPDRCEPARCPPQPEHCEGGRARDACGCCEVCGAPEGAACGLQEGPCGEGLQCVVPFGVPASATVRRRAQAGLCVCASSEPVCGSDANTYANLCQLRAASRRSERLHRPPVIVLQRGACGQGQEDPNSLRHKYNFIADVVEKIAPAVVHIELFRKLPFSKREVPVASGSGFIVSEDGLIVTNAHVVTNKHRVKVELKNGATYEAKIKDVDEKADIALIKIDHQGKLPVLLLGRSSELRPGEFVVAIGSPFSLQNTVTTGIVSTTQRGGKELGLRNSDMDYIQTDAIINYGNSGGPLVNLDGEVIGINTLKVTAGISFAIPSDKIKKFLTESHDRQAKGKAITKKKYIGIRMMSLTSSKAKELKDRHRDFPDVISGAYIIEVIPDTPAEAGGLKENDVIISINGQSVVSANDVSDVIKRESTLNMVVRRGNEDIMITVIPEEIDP
rCAG RNA binder: molecules binding r(CAG) RNA repeats; r(CAG) RNA repeat, TO-PRO-1 dye displacement fluorescence; inhibition, % at 3 µM; actives 1.3% (n = 370,000);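 active = inhibition above the plate cutoff, the mean of all test compounds on that plate plus 3 SD, cut at about 35% in these data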;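 note: 0% = DMSO alone and 100% = 100 µM mitoxantrone as full dye displacement; higher means more dye released from RNA so lower well fluorescence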
SIAE confirm: confirmation of human SIAE inhibitors. shares compounds with SIAE inh. SIAE FP-Rh activity-based probe, fluorescence polarization. inhibition, % at 9.66 µM. actives 13% (n = 2,300);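 active = mean inhibition of the replicates above the hit cutoff set in the primary screen, cut at about 17% in these data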;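 note: 0% = SIAE with DMSO and probe and 100% = probe without SIAE; inhibitors lower polarization as more probe stays unbound to SIAE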
* marks the source's active call; other numbers are inactive results; nt = no result shown.

SMILES	TCR-CD3 inh	SIAE inh	mABHD4 FP	HTRA1 inhibitor	rCAG RNA binder	SIAE confirm
COc1ccc(-n2c(SCC(=O)Nc3ccccc3)nc(O)cc2=O)cc1	-4.3	-19.2	-1.5	-14.2	22.9	nt
Cc1cccc(N2C(=S)NC3c4ccccc4OC2(C)C3C(=O)N(C)C)c1 (centres undefined)	6.6	7.9	-1.8	-2.1	-1.1	nt
O=C(Nc1ccc(Cl)cc1C(F)(F)F)c1ccccc1Cl	-7.9	28.9*	-2.9	-7.8	-1.8	-4.6
C[C@@H]1CN([C@@H](C)CO)S(=O)(=O)c2ccc(Br)cc2O[C@H]1CN(C)Cc1ccncc1	-1.1	0.8	-8.0	-5.8	-0.1	nt
COc1ccc(NC(=O)c2cccc3c(-c4ccc(OC)cc4C)coc23)cc1	-0.9	-11.2	-22.4	nt	7.9	nt
COc1cc(NC(=O)[C@@H](Cc2ccccc2)NC(=O)[C@H]2O[C@@H](n3ccc(N)nc3=O)[C@H](O)[C@@H]2O)cc(OC)c1OC	3.2	44.8*	-1.4	nt	0.6	46.4*
COC(=O)CCCC1=CC2=CC(=O)C(C)(OC(=O)c3cccs3)C(=O)C2=CN1c1ccccc1 (centres undefined)	5.4	6.7	9.2	3.1	10.4	nt
COc1ccc(C2c3sc(=O)[nH]c3SC3C4CCC(C4)C23)cc1OC (centres undefined)	0.9	4.5	2.1	-20.2	5.5	nt
Cc1cc(C)n2c(Nc3ccc4c(c3)OCCO4)c(-c3ccccn3)nc2n1	6.2	7.9	14.7	nt	5.5	nt
COc1ccc2[nH]c3c(N4CCC(O)(c5cccc(C(F)(F)F)c5)CC4)ncnc3c2c1	-4.3	17.8*	17.7	-14.1	2.0	14.8
CCOc1ccc(C(=O)Nc2cccc(C(=O)O)c2C)cc1Cl	3.4	-2.0	3.9	1.7	1.0	nt
Cc1ccc(NC(=O)CC(=O)c2ccccc2)cc1C	2.8	-3.2	-13.1	-18.0	7.5	nt
Cc1ccnc(NCc2cc(Cl)cc(Cl)c2O)c1	-6.4	1.1	-2.3	3.2	1.2	nt
CCN(CC)c1ccc(NC(=O)c2ccc3c(c2)OCO3)c(C)c1	2.0	19.9*	3.2	1.3	1.8	-4.7
N=c1n(CCN2CCOCC2)c2ccccc2n1CC(=O)c1ccc(Cl)c(Cl)c1	2.4	19.2*	-5.7	-13.2	3.0	3.3
COc1ccc(NC(=S)N/N=C/c2cccn2Cc2ccc(F)cc2)cc1	-3.8	18.6*	6.2	-0.6	6.6	5.5
O=C(NCC(c1cccs1)N1CCOCC1)c1cccc(S(=O)(=O)Nc2ccc(F)cc2)c1 (centres undefined)	3.5	3.6	5.1	0.1	7.7	nt
O=C(COC(=O)COc1ccc(Cl)cc1)Nc1ccc2c(c1)OCCO2	5.0	18.2*	3.2	4.8	1.7	0.9
O=C(O)/C=C/c1cn(Cc2ccccc2)nc1-c1ccccc1	1.8	18.7*	-3.1	2.5	0.5	2.3
COc1ccc(OC)c(/C=N/NC(=O)c2ccc(N(C)S(=O)(=O)c3ccccc3)cc2)c1	3.4	-23.5	-12.6	-27.6	3.8	nt
Cc1cccc[n+]1C1C(c2ccc([N+](=O)[O-])cc2)C(C#N)=C(C(=C=[N-])C#N)NC1(O)C1CC1 (centres undefined)	-12.5	40.1*	9.7	13.8	10.4	-0.3
NC(=O)c1ncn([C@@H]2O[C@H](C(=O)N[C@H](Cc3c[nH]c4ccccc34)C(=O)N3CCN(C(=O)N4CCOCC4)CC3)[C@@H](O)[C@H]2O)n1	1.6	52.0*	9.1	nt	2.5	33.4*
COc1ccc(C(CC(=O)O)NC(=O)COc2ccc(C)cc2)cc1OC (centres undefined)	-6.5	19.1*	-4.3	2.1	2.6	-8.6
COc1ccc2c(c1OC)C(=O)N1c3ccccc3N=C(c3ccc([N+](=O)[O-])cc3)CC21 (centres undefined)	3.4	21.3*	2.8	-0.7	2.1	1.5
S=c1[nH]nc(COc2ccccc2)n1/N=C/c1cccnc1	0.9	5.8	3.8	3.7	1.3	nt
SMILES	TCR-CD3 inh	SIAE inh	mABHD4 FP	HTRA1 inhibitor	rCAG RNA binder	SIAE confirm
O=C(N/N=C/c1cn(Cc2ccccc2)c2ccccc12)c1cc(O)cc(O)c1	12.0	19.8*	6.5	6.7	25.7	-7.1
CC(C)CN(C(=O)COC(=O)Cn1cnc2ccccc2c1=O)C1CCS(=O)(=O)C1 (centres undefined)	9.0	4.1	8.7	2.2	1.5	nt
COc1cc(C2c3c(-c4ccccc4)n[nH]c3C(=O)N2c2ccccc2)ccc1O (centres undefined)	7.8	-6.4	-9.0	-53.8	-1.9	nt
Cc1cc(Cl)ccc1NC(=O)COC(=O)c1cc([N+](=O)[O-])ccc1N1CCOCC1	10.6	5.4	-5.8	-7.5	2.0	nt
O=C(O)/C=C1\CCCc2ccccc2C1O (centres undefined)	-1.7	-4.0	0.4	3.0	3.3	nt
N=c1nc(-c2ccccc2)ccn1O	-2.1	0.8	3.9	-2.0	1.8	nt
NC(c1ccccc1)c1csc(NC(=O)Nc2ccccc2Oc2ccccc2)n1 (centres undefined)	1.0	-14.1	-14.0	nt	14.8	nt
CC1CCCC(NC(=O)CCS(=O)(=O)c2ccc3c(c2)NC(=O)CS3)C1C (centres undefined)	7.5	4.5	6.8	4.1	-1.7	nt
Cn1cnnc1SCC(=O)c1cc2ccccc2oc1=O	-5.3	18.4*	15.8	26.4	25.2	5.8
CN(C(=O)c1ccc(-c2nn(C)c(=O)c3ccccc23)cc1)c1ccccc1	3.6	3.0	2.3	0.3	-3.6	nt
C=CCNC(=S)N/N=C/c1ccc(-c2ccc(OC)cc2)o1	3.5	18.9*	14.3	-8.3	5.0	1.8
COc1ccc(N(C(=O)c2ccco2)C(C(=O)NC2CCCC2)c2ccc(N(C)C)cc2)cc1OC (centres undefined)	0.0	25.9*	1.4	2.2	5.6	3.6
O=C(O)c1cccc(-n2sc3ccccc3c2=O)c1	-0.9	18.4*	-8.9	-1.2	-3.0	0.2
CN(C)C(=S)Nc1cccc(-c2n[nH]c(=S)o2)c1	1.5	15.2	3.7	3.4	0.8	nt
Cc1ccc2[nH]c3c(N4CCc5ccccc5C4)ncnc3c2c1	1.5	23.2*	29.3	-26.6	9.4	13.0
COc1ccc(Cn2ccnc2CO)cc1[N+](=O)[O-]	4.2	18.7*	-1.9	0.3	2.1	3.0
O=C(NCCCn1cccn1)C1CCC(=O)N(Cc2cccc(C(F)(F)F)c2)C1 (centres undefined)	2.8	-4.5	1.9	3.9	-4.9	nt
CC(C)(C)c1ccc(C(=O)NNc2ccc(F)cc2F)cc1	-1.2	21.8*	-14.3	-1.2	-0.1	-4.1
O=C(N/N=C/c1ccc(OCc2ccc(F)cc2)cc1)c1ccccc1	6.2	-1.9	1.0	-10.2	-2.2	nt
O=C(CCl)NN1C(=O)NC(c2ccccc2)(c2ccccc2)C1=O	2.4	1.9	-4.2	3.7	-0.9	nt
Cn1c(CN2CCOCC2)c(C#N)c2ccccc21	4.1	-1.6	-3.9	-0.3	-1.2	nt
CN(C)S(=O)(=O)c1ccc(C(=O)N2CCN(S(=O)(=O)c3ccc4c(c3)OCCO4)CC2)cc1	4.0	19.8*	-1.1	11.2	3.7	1.2
COc1ccc(S(=O)(=O)N2CCN(C(=O)CN3C(=O)NC(C)(c4ccc5ccccc5c4)C3=O)CC2)cc1 (centres undefined)	1.6	17.2*	3.4	-7.5	4.5	1.0
